# Screening results: PubChem, several laboratories
# B2AR ag: agonists of human beta-2 adrenergic receptor inducing internalization; Am2.2-beta2AR cells, FAP receptor internalization, flow cytometry; response, % (test concentration not listed); actives 0.43% (n = 340,000); AID 504454;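 active = response above a set limit, near 3 SD of response in nonfluorescent compounds, cut at about 42% in these data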
# Rin1-Abl PPI inh: inhibitors of human Rin1-Abl protein interaction | TR-FRET Rin1/Abl binding, biochemical | inhibition, % at 7.35 µM | actives 0.4% (n = 360,000) | AID 588664; in the data active = inhibition above about 5%, passing the limit was not always enough
# Arrestin-AP2 inh: human beta-arrestin and AP2 interaction inhibition. FITC-arrestin peptide / GST-AP2 beads, flow cytometry; AP2 beta2 appendage carries R879A mutation. actives 0.31% (n = 340,000). inhibition, % at 10 µM;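 active = inhibition above a set limit, near 3 SD of compounds lacking own fluorescence, cut at about 54% in these data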;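 note: plate controls were DMSO wells for no effect and 5 µM unlabelled arrestin peptide for full effect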
#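 Measured by: flow cytometry, FL1 (488/535 nm); Material: AP2 appendage R879A on GSH beads; Evaluation: percent response; Timing: pre-incubation 12 min, peptide binding 1 h, room temperature; Also added: 50 nM FITC-arrestin peptide; Medium: PBS with 0.05% Tween 20 and 0.1% BSA.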
# MBD2 DNA inh: blocks human MBD2 binding to methylated DNA. TR-FRET, MBD2 binding to methylated oligonucleotide. inhibition, % at 4.4 µM. Q9UBB5. AID 686964. actives 0.31% (n = 370,000); in the data active = inhibition above about 13%
# ABHD5-PLIN5 inh: ABHD5-PLIN5 protein interaction inhibition; Q00G26+Q8WTS1; Split G. princeps luciferase complementation, luminescence, 4 h; inhibition, % at 4 µM; actives 0.78% (n = 360,000); AID 602281;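 active = inhibition above the mean inhibition across every tested compound plus 3 SD, cut at about 22% in these data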;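 note: 0% = DMSO only wells and the 100% control is not disclosed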
# Target sequence (Q00G26 whole entry, looked up): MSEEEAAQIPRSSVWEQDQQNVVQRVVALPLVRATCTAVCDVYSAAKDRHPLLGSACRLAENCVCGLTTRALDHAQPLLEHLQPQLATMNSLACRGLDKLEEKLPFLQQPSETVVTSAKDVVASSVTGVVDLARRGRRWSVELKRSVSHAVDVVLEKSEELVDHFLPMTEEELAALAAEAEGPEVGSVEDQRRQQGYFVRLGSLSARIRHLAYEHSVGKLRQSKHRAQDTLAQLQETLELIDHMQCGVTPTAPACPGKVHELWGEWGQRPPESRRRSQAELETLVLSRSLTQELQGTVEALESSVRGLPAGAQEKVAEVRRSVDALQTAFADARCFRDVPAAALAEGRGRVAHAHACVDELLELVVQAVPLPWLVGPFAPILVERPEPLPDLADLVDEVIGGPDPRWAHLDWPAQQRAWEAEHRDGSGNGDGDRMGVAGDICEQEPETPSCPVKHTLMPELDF
# Target sequence (Q8WTS1 whole entry, looked up): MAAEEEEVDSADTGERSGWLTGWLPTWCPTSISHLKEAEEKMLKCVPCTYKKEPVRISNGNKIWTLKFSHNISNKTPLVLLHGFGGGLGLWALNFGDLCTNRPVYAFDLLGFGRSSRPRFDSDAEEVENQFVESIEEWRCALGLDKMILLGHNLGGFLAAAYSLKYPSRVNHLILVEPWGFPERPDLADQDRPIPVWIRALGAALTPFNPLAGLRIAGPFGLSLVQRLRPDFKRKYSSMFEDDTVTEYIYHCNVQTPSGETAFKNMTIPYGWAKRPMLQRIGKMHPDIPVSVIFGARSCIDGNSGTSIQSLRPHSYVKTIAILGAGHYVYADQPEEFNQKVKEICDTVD
# UHRF1 MBD2 ctr: human UHRF1 methylated DNA binding inhibitors. Q96T88. UHRF1 binding to methylated oligo, TR-FRET. inhibition, % at 4.4 µM. actives 0.75% (n = 370,000); in the data active = inhibition above about 21%;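 note: UHRF1 SRA domain binding a hemimethylated CpG hairpin DNA probe; 0% = median of test compound wells and 100% = reference inhibitor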
# * hit, by the source's call; x = not tested or not shown. Most compounds without a hit are left out; they make up all but 2.5% or so of the library.
SMILES,B2AR ag,Rin1-Abl PPI inh,Arrestin-AP2 inh,MBD2 DNA inh,ABHD5-PLIN5 inh,UHRF1 MBD2 ctr
CC(NC(=O)Nc1cccc([N+](=O)[O-])c1)(C(F)(F)F)C(F)(F)F,7,2,11,-4,5,73*
Cc1ccc(C(=O)NNC(=O)C(C)Sc2nc(N)cc(N)n2)cc1 (centres undefined),15,-3,-15,8,-1,21*
CC(=O)Nc1ccc(-c2nc3ccccc3c(=O)o2)cc1,0,1,-7,-3,3,-1
Cc1ccccc1NC(=O)COC(=O)c1ccc(S(C)(=O)=O)c([N+](=O)[O-])c1,16,4,-1,-3,10,-3
Cc1ccc2cc(CN(CCCN(C)C)C(=S)NCc3ccccc3)c(=O)[nH]c2c1C,33,-5,5,-4,23*,2
O=C1CCC[C@H]2C[C@H](NCc3ccccc3F)CC[C@]23CCCN13,x,x,x,0,x,0
Cc1c(C(Nc2ccccn2)c2ccccc2)c(=O)n(-c2ccccc2)n1C (centres undefined),5,-1,25,8,-3,22*
Cc1c(NC(=O)c2ccc(Cl)nc2)cccc1-c1nc2cccnc2s1,-8,-3,5,10,-5,22*
Oc1ccc(C[C@H]2CN([C@@H](Cc3ccccc3)CN3CCCC3CN3C(=S)NC[C@@H]3Cc3ccccc3)C(=S)N2CC2CCCCC2)cc1 (some centres undefined),x,x,x,-2,-5,-2
CC(C)(C)N(Cc1cn(Cc2ccccc2)nn1)S(=O)(=O)c1ccc(N2CCCC2)cc1Br,x,x,x,-3,x,3
O=c1[nH]c(CN2CCCCC2)ccc1O,x,18*,x,0,-15,9
CCn1c(Cc2cccs2)nnc1SCC(=O)Nc1ccc(Cl)cc1C,x,x,x,1,x,3
Cn1c(/C=C/c2ccc(Cl)cc2)c([N+](=O)[O-])c(=O)n(C)c1=O,4,0,-6,10,22*,21*
C=CCOC/C=C/C#CCN(Cc1ccc(OC)cc1OC)C(=O)Nc1ccccc1,x,x,x,0,x,-2
O=C(c1ccccc1C(F)(F)F)N1CCC(Oc2cccnc2)CC1,x,x,x,1,x,1
COC(=O)C1OC(OC2CC[C@]3(C)C(CC[C@@]4(C)[C@@H]3CC=C3[C@@H]5CC(C)(C)CC[C@]5(C(=O)OC5OC(CO)C(O)C(O)C5O)CC[C@]34C)C2(C)C)C(O)C(O)C1O[C@H]1OCC(O)C(O)C1O (some centres undefined),-13,0,38,x,33*,x
CCOC(=O)C(Cc1ccc(NC(=O)/C(=C\c2ccccc2)NC(=O)c2ccccc2)cc1)N1C(=O)c2ccccc2C1=O (centres undefined),1,0,-5,-3,-7,3
CNC(=O)c1sc(-c2ccccc2)nc1C,-2,2,17,0,1,33*
CC(C)N1CCc2c(sc(NC(=S)NC(=O)c3ccccc3)c2C#N)C1,-28,-11,-4,21*,-2,15
CCN(CC)c1ccc(/C=C2\SC(=O)N(C(C)C)C2=O)o1,-51,-1,-8,x,86*,x
O=C(CCS(=O)(=O)c1ccc(F)cc1)Nc1nc(-c2ccccn2)cs1,-5,3,38,5,-1,21*
O=C(Cn1ncc2c1-c1ccccc1OC2)N1CCN(Cc2ccccc2)CC1,-3,-3,-3,11,-1,27*
CCOc1ccc(-n2c(SCC(=O)Nc3ccc(S(=O)(=O)Nc4cc(C)nc(C)n4)cc3)nnc2-c2ccc(C)cc2)cc1,x,x,x,2,x,0
N=C(N)SCc1ccc(O)c([N+](=O)[O-])c1,0,2,14,0,-1,38*
CCN(Cc1cn(Cc2ccccc2)nn1)S(=O)(=O)c1ccc(F)cc1Br,x,x,x,6,x,0
SMILES,B2AR ag,Rin1-Abl PPI inh,Arrestin-AP2 inh,MBD2 DNA inh,ABHD5-PLIN5 inh,UHRF1 MBD2 ctr
Cc1cc(/C=C(/C#N)c2nc3ccccc3[nH]2)c(C)n1-c1cc(C(=O)O)cc(C(=O)O)c1,-9,1,34,1,1,23*
CCOC(=O)c1cn(CC(=O)Nc2cccc(F)c2)nn1,0,0,-1,-3,-3,0
Cc1ccccc1C(=O)Nc1ccccc1N1CCCCC1,-1,0,1,2,-7,0
COc1ccc(C(C[N+](=O)[O-])c2c(-c3ccccc3)cc3ccccn23)c(OC)c1 (centres undefined),30,0,7,-7,41*,3
Cc1ccc(OCC(C)CN2CCC(C(O)(c3ccccc3)c3ccccc3)CC2)cc1 (centres undefined),x,x,x,0,x,0
CCOc1cc(/C=C(/C#N)C(=O)Nc2ccc(O)cc2)cc(Br)c1O,52*,-3,-2,2,5,-4
Cc1ccc2c(c1)N(CCC(=O)NC1CCCCC1)C(=O)CO2,-5,0,-4,1,-19,22*
CCn1c2ccccc2c2cc(NC(=O)COC(=O)c3cc(F)cc(F)c3)ccc21,x,x,x,5,x,-2
CCOC(=O)C1=C(C)NC2=C(C(=O)C(C(=O)OCC)C(c3ccccc3OC)C2)C1c1ccccn1 (centres undefined),7,-2,41,2,8,-2
CCOC(=O)[C@]12CCCCC/C=C\1N(CCc1ccc(Cl)cc1)C(=O)[C@H]2CC(=O)N1CCCC1,x,x,x,1,x,-1
O=C(Nc1ccc(NC(=O)c2cc([N+](=O)[O-])ccc2N2CCOCC2)cc1)c1cccs1,-9,-2,22,9,5,23*
N#C/C(=C/c1cccn1-c1cccc(C(=O)O)c1)c1ccc(Cl)cc1,10,1,8,-2,2,3
Oc1ccc(N=Nc2ccc3c(c2)OCCO3)c2ncccc12,13,9.2*,34,-7,15,-6
COc1cc(/C=C2\CCCc3c2nc2ccccc2c3C(=O)O)cc(Br)c1O,15,-3,1,0,5,-2
CSc1ccc(/C=C(\C#N)C(=O)NC2CCCCC2C)cc1 (centres undefined),20,-1,-6,-4,19,5
CNC(=O)c1c(C)nn(-c2ccc(F)c(Cl)c2)c1-c1cc(C)on1,3,1,-9,4,1,22*
Cc1c(N=C2C=CC(=O)c3ccccc32)c(=O)n(-c2ccccc2)n1C,44*,-6,26,-17,-10,-10
COc1cccc(N2CCN(C(=O)COc3cc(=O)n(C)c4ccccc34)CC2)c1,x,x,x,4,x,2
Cc1ccc(NC(=S)NC2CCCC2)cc1C,-4,0,4,-3,3,0
CCOc1ccccc1C1NC(=O)NC(C)=C1C(=O)OC1CCCCC1 (centres undefined),-1,2,-5,1,5,81*
C[C@@H]1[C@@H](c2ccccc2)c2cc3ccccc3nc2-c2nc3ccccc3cc2[C@@H]1C(=O)N1CCCC1,x,x,x,2,x,0
O=C(Nc1ccc(Cl)c(Cl)c1)c1cccc2c1-c1ccccc1C2=O,x,x,x,2,x,2
CC(C)NC(=O)c1nn2c(C(F)(F)F)cc(-c3ccco3)nc2c1Cl,-5,-4,14,0,-1,-2
